{"source": "paper PMC3654155", "about": "(Bioorganic & medicinal chemistry letters, 2013)", "key": {"[1]": {"test_system": "Saccharoyces cerevisiae", "test": "Cellular levels of H3K56ac", "format": "cell-based", "conditions": "data not shown"}, "[2]": {"test_system": "Saccharoyces cerevisiae", "test": "Sensitivity to the DNA damaging agent camptothecin", "format": "cell-based", "conditions": "data not shown"}, "[3]": {"target": "Gcn5 (Saccharomyces cerevisiae, UniProt Q03330)", "sequence (Q03330 whole entry)": "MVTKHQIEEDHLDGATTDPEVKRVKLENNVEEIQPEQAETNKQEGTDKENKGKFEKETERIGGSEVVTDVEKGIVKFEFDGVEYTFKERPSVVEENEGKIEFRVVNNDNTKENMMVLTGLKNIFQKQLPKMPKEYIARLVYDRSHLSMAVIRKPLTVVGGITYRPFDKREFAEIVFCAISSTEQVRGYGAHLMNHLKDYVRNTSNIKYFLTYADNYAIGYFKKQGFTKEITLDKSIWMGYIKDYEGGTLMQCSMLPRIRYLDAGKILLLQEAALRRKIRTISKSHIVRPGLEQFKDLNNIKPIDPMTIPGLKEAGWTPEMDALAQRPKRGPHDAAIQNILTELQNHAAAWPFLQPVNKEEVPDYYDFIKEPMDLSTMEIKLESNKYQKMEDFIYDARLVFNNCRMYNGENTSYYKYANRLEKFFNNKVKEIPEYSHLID", "test": "Gcn5 HAT reaction-rate assay with H3n21 peptide", "format": "biochemical", "outline": "(§1)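 Enzyme: 3.1 µg/ml (61 nM) Gcn5 or 15 µg/ml p300, with 15 µM H3n21 peptide. Enzyme and peptide pre-incubated with DMSO or test compound for 5 min at 30°C. Reactions started with 30 µM acetyl-CoA. Released CoA quantified every 2 min over the first 10 min. Rate derived by linear regression of product versus time. Compound capped at 100 µM. For p300, single-point assays were also run at 0.5–2 µM compound.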"}, "[4]": {"target": "T1, p300 (Homo sapiens, UniProt Q09472)", "T1 sequence (Q09472 whole entry, species assumed)": "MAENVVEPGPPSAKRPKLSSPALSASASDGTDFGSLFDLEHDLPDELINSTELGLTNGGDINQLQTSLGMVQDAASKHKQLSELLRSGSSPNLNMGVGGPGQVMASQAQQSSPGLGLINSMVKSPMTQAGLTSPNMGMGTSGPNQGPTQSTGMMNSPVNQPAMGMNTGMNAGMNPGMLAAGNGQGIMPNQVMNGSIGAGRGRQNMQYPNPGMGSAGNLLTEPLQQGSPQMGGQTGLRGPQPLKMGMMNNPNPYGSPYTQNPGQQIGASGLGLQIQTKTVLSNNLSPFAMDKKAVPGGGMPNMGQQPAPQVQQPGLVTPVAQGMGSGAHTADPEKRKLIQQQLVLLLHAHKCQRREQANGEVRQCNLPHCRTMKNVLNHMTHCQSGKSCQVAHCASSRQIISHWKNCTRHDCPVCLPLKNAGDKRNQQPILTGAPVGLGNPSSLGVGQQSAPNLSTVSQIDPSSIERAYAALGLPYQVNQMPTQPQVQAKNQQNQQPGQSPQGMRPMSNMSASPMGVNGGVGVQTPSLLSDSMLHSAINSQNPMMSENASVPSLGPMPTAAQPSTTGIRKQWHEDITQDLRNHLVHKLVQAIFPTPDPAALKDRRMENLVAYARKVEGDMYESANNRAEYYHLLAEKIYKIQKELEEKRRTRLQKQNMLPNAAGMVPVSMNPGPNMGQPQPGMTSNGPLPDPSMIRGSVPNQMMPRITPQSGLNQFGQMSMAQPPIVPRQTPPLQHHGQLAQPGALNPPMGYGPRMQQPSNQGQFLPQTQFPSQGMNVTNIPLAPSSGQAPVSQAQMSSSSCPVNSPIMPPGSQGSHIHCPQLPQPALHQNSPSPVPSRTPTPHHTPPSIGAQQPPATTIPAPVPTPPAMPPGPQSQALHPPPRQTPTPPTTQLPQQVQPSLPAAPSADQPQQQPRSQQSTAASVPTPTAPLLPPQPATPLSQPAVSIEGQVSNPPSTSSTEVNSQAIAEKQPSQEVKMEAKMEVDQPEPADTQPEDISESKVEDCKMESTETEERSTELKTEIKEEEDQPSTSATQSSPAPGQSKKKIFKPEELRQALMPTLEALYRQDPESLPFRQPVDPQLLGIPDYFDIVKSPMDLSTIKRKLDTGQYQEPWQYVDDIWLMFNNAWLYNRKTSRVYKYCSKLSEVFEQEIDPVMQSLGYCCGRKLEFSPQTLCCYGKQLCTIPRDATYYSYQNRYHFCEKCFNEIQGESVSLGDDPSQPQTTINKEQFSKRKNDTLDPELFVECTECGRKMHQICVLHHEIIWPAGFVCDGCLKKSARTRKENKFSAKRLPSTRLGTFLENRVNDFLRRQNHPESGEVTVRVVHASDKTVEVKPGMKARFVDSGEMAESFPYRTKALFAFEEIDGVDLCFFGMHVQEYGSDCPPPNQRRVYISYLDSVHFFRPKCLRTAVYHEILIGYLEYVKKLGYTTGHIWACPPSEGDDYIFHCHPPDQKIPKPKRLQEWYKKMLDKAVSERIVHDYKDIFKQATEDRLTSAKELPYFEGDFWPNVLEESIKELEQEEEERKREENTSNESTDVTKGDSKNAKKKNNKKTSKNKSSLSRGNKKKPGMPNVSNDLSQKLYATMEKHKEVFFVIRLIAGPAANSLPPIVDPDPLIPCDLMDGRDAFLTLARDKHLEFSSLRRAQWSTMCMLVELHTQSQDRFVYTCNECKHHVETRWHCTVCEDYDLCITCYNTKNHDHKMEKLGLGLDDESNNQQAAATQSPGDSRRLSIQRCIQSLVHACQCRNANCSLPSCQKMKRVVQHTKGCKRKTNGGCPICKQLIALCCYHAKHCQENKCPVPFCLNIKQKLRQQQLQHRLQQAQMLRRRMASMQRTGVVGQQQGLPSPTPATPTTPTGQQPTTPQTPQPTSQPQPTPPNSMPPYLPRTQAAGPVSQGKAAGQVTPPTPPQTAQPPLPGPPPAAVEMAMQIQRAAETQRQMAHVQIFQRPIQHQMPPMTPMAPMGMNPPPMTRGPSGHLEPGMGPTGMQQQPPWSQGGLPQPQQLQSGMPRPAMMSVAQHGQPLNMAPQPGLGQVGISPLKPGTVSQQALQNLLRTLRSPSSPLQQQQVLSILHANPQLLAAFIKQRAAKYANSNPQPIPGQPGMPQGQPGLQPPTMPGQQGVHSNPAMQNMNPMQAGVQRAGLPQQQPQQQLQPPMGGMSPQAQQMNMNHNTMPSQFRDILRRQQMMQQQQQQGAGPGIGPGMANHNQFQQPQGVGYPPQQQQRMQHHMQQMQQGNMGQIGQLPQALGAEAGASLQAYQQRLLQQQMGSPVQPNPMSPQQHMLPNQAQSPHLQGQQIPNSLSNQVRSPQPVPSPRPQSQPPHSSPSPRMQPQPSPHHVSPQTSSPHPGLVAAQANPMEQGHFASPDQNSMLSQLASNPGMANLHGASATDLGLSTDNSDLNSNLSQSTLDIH", "test": "HAT-ELISA on", "format": "biochemical, mammalian", "conditions": "500 nM compound, 15 µg/ml p300"}, "[5]": {"target": "Rtt109/Asf1 (Saccharomyces cerevisiae, UniProt Q07794)", "test": "HAT-ELISA of H3K56 acetylation on", "format": "biochemical", "conditions": "500 nM compound, 50 nM Rtt109, 400 nM Asf1N, 30 min, 30°C", "outline": "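Reaction mix: 50 nM Rtt109, 400 nM Asf1N and […] (H3-H4)2 tetramers, pre-incubated 5 min with DMSO or 500 nM test compound. Started with 15 µM acetyl-CoA, with water as the no-substrate control, then incubated 30 min at 30°C. H3K56ac detected by ELISA with H3K56ac-specific rabbit antiserum. Signal normalised to DMSO plus acetyl-CoA.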"}, "[6]": {"test_system": "C. albicans", "test": "Sensitivity to the DNA damaging agent camptothecin", "format": "cell-based", "conditions": "data not shown"}, "[7]": {"target": "T1, p300", "test": "p300 HAT reaction-rate assay with H3n21 peptide", "format": "biochemical, mammalian", "outline": "as §1"}, "[8]": {"target": "T2, Rtt109-Vps75 (Saccharomyces cerevisiae, UniProt Q07794)", "T2 sequence (Q07794 1-436)": "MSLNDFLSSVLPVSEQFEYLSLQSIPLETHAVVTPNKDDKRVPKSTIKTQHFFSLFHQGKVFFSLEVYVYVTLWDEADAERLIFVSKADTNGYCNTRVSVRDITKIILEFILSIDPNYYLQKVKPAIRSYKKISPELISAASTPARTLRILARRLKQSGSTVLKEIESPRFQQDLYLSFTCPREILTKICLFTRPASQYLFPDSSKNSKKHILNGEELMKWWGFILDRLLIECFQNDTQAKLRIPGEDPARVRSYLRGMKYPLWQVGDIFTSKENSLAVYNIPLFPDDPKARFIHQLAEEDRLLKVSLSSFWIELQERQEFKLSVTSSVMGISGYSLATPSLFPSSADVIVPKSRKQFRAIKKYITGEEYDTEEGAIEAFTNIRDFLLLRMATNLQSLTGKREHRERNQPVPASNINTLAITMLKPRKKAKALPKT", "T2 sequence (P53853 1-264 partner)": "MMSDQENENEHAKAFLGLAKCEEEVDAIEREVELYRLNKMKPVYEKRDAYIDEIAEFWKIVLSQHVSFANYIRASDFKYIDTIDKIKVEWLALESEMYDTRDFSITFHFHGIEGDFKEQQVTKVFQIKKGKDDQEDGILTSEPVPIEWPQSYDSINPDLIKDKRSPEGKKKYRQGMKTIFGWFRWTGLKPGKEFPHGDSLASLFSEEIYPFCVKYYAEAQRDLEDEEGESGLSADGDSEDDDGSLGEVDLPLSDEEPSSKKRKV", "test": "HAT-ELISA of H3K56 acetylation on", "format": "biochemical", "conditions": "500 nM compound, 50 nM Rtt109, 50 nM Vps75, 30 min, 30°C"}, "[9]": {"test_system": "C. albicans", "test": "Cellular levels of H3K56ac", "format": "cell-based", "conditions": "data not shown"}, "[10]": {"target": "T2, Rtt109-Vps75", "test": "Rtt109-Vps75 HAT reaction-rate assay with H3n21 peptide, released CoA quantified", "format": "biochemical", "conditions": "for Vmax, acetyl-CoA titration: 50 nM Rtt109-Vps75, 15 µM H3n21"}, "[11]": {"target": "T2, Rtt109-Vps75", "test": "Dialysis and time-course tests of tight binding to Rtt109-Vps75", "format": "biochemical"}, "[12]": {"test": "Solubility limit in HAT assays", "format": "physicochemical", "conditions": "not tested above 100 µM"}, "[13]": {"test_system": "Rtt109", "conditions": "ref [14], [20]; cited from earlier work"}, "[14]": {"target": "T2, Rtt109-Vps75", "test": "Single-point HAT reactions, CoA formed by the end of a 30-minute reaction", "format": "biochemical", "conditions": "data not shown"}}}
{"molecule": "CCCC1(c2ccccc2)NC(=O)N(CC(=O)N(C)Cc2c(F)cccc2Cl)C1=O", "note": "(stereo not shown) [compound 1, N-[(2-chloro-6-fluorophenyl)methyl]-2-(2,5-dioxo-4-phenyl-4-propylimidazolidin-1-yl)-N-methylacetamide]", "values": [{"measurement": "effect on cellular levels of H3K56ac", "setting": "[1]", "value": "have not observed that compound 1 is able to affect"}, {"measurement": "effect on sensitivity to camptothecin", "setting": "[2]", "value": "have not observed that compound 1 is able to affect"}, {"measurement": "enzyme reaction rate remaining, Gcn5", "setting": "[3]; compound up to 100 µM, 61 nM Gcn5", "value": "≥ 80", "unit": "% activity"}, {"measurement": "inhibition of HAT activity of Gcn5", "setting": "[3]; dose response up to 100 µM", "value": "did not significantly inhibit"}, {"measurement": "inhibition of p300 HAT activity on (H3-H4)2 tetramers", "setting": "[4]", "value": "no inhibitory effect"}, {"measurement": "inhibition of H3K56 acetylation by Rtt109/Asf1", "setting": "[5]", "value": "inhibited acetylation"}, {"measurement": "effect on sensitivity to camptothecin", "setting": "[6]", "value": "have not observed that compound 1 is able to affect"}, {"measurement": "inhibition of p300 in single point enzyme assay", "setting": "[7]; 0.5 – 2 µM compound", "value": "without inhibiting p300"}, {"measurement": "enzyme reaction rate remaining, p300", "setting": "[7]; compound up to 100 µM, 15 µg/ml p300", "value": "≥ 80", "unit": "% activity"}, {"measurement": "inhibition of HAT activity of p300", "setting": "[7]; dose response up to 100 µM", "value": "did not significantly inhibit"}, {"measurement": "inhibition of H3K56 acetylation by Rtt109-Vps75", "setting": "[8]", "value": "inhibited acetylation"}, {"measurement": "effect on cellular levels of H3K56ac", "setting": "[9]", "value": "have not observed that compound 1 is able to affect"}, {"measurement": "preference for inhibition of Rtt109 over p300 and Gcn5", "setting": "[10]", "value": "greater than two order of magnitude preference"}, {"measurement": "Vmax, acetyl-CoA titration", "setting": "[10]; 30 µM compound 1", "value": "1.46 ± 0.08", "unit": "nM/s"}, {"measurement": "Vmax, acetyl-CoA titration", "setting": "[10]; 60 µM compound 1", "value": "0.68 ± 0.09", "unit": "nM/s"}, {"measurement": "inhibition of Rtt109-Vps75 in single point enzyme assay", "setting": "[10]; 0.5 – 2 µM compound", "value": "inhibited Rtt109"}, {"measurement": "time course of inhibition", "setting": "[11]; 1 µM Rtt109-Vps75 with 1.0 µM compound 1, incubated 0-60 minutes on ice", "value": "the degree of inhibition increased during the entire 60 minutes"}, {"measurement": "mode of inhibition", "setting": "[11]; from substrate titrations, dialysis and enzyme-concentration dependence", "value": "tight or perhaps irreversible inhibitor"}, {"measurement": "solubility in assay", "setting": "[12]", "value": "solubility limitations"}]}
{"molecule": "CC(=O)N[C@@H](CCCCNC(=O)CSCCNC(=O)CCNC(=O)[C@H](O)C(C)(C)COP(=O)(O)OP(=O)(O)OC[C@H]1O[C@@H](n2cnc3c(N)ncnc32)[C@H](O)[C@@H]1OP(=O)(O)O)C(N)=O", "note": "[Lys-CoA]", "values": [{"measurement": "effect on Rtt109 catalysis", "setting": "[13]", "value": "do not affect Rtt109 catalysis"}]}
{"molecule": "CCC1(c2ccccc2)NC(=O)N(CC(=O)N(C)Cc2c(F)cccc2Cl)C1=O", "note": "(stereo not shown) [SAR9]", "values": [{"measurement": "inhibition of acetylation by Rtt109-Vps75 in single-point HAT reactions", "setting": "[14]", "value": "not as potent as compound 1"}, {"measurement": "effect on reaction rates, dose response", "setting": "[10]; 100 nM – 1 µM compound, 50 nM Rtt109-Vps75", "value": "minimal inhibition even at the highest concentration tested"}]}
